Activity calls are given as the source filed them. The rule behind the calls is not given here.
Columns and labels:
[1] = Solubility in water; format: physicochemical; settings: buffer
[2] = Stability in unbuffered aqueous solutions at pH >6 assessed as compound hydrolysis; format: physicochemical; settings: unbuffered aqueous solution
[3] = Stability in unbuffered aqueous solutions at pH >6 assessed as compound decarboxylation; format: physicochemical
[4] = Stability in aqueous solutions at neutral pH; format: physicochemical; settings: buffer
MDCK = experiment: Cytotoxicity against MDCK cells infected with Influenza A virus Port Chalmers/1/73 (H3N2) up to 100 ug/ml after 3 days by carbol fuchsin staining-based assay; format: cell-based, Canis lupus familiaris; settings: dog, 72 h
How it was run: (§1)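 MDCK monolayers infected with influenza had compound in the agar overlay and were incubated 3 days at 33 °C. Monolayers were stained with carbol fuchsin or neutral red. MCC is the lowest concentration causing morphological cell abnormalities.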

HeLa = experiment: Cytotoxicity against human HeLa cells infected with Coxsackievirus B1 up to 100 ug/ml after 42 hrs by carbol fuchsin staining-based assay; format: cell-based
How it was run: (§2)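 HeLa monolayers infected with Coxsackie B1 under an agar overlay holding varying compound concentrations, incubated 37 °C, 42 h. Monolayers stained with carbol fuchsin or neutral red. MCC is the lowest concentration causing morphological abnormalities.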

Influenza A virus [5] = experiment: Antiviral activity against Influenza A virus Port Chalmers/1/73 (H3N2) infected in MDCK cells assessed as plaque reduction up to 100 ug/ml after 3 days by agar diffusion method; format: functional, organism-based
How it was run: (§3)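 Plaque reduction: varying compound concentrations were put in the agar overlay above infected monolayers. Coxsackie B1/HeLa was incubated 42 h at 37 °C; influenza/MDCK 3 days at 33 °C. PDD50 is the lowest concentration giving ≥50% fewer plaques than untreated controls.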

Coxsackievirus B1 [6] = experiment: Antiviral activity against Coxsackievirus B1 infected in human HeLa cells assessed as plaque reduction up to 100 ug/ml after 42 hrs by agar diffusion method; format: functional, organism-based
How it was run: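 Compound mixed at varying concentrations into the agar overlay above Coxsackie B1-infected HeLa monolayers. Incubated 37 °C for 42 h. PDD50 is the lowest concentration giving ≥50% fewer plaques than untreated controls.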

Influenza A virus [7] = experiment: Antiviral activity against Influenza A virus Port Chalmers/1/73 (H3N2) infected in MDCK cells at 1 mg/ml by agar diffusion method; format: functional; settings: read-out: DIZ
How it was run: (§4)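 Agar diffusion: compounds were diluted to 1 mg/mL in Eagle's MEM from stocks of 10 mg/mL in water or 100 mg/mL in DMSO. 0.02 mL went into 6 mm wells cut in the agar overlay above infected monolayers (influenza in MDCK, Coxsackie B1 in HeLa). Read-out was the diameter (mm) of the plaque-free inhibition zone around each well.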

Influenza A virus [8] = experiment: Antiviral activity against Influenza A virus Port Chalmers/1/73 (H3N2) infected in MDCK cells assessed as plaque reduction after 3 days by agar diffusion method; format: functional; how it was run: as §3
Coxsackievirus B1 [9] = experiment: Antiviral activity against Coxsackievirus B1 infected in human HeLa cells at 1 mg/ml by agar diffusion method; format: functional; settings: Enterovirus B; read-out: DIZ; how it was run: as §4
Coxsackievirus B1 [10] = experiment: Antiviral activity against Coxsackievirus B1 infected in human HeLa cells assessed as plaque reduction after 42 hrs by agar diffusion method; format: functional; how it was run: as §3
[11] = Cytotoxicity against MDCK cells infected with Influenza A virus Port Chalmers/1/73 (H3N2) after 3 days by carbol fuchsin staining-based assay; format: cell-based, Canis lupus familiaris; settings: dog; how it was run: as §1
[12] = Cytotoxicity against human HeLa cells infected with Coxsackievirus B1 after 42 hrs by carbol fuchsin staining-based assay; format: cell-based; how it was run: as §2

Compound: CNC1=NC(=O)C(C(C)c2cn(C(=O)OCC(C)(C)N3CCOCC3)c3ccccc23)S1.Cl (racemic)
- solubility [1]: soluble
- Stability [2]: Unstable
- Stability [3]: Unstable

Compound: CNC1=NC(=O)C(C(C)c2cn(C(=O)CCCC(=O)[O-])c3ccccc23)S1.[Na+] (racemic)
- solubility [1]: soluble
- Stability [4]: Stable

Compound: CNC1=NC(=O)C(C(C)c2cn(C(=O)c3ccccc3C(=O)O)c3ccccc23)S1 (racemic) [listing 1 of 2 here]
- Activity (MDCK): Non-toxic
- Activity (HeLa): Non-toxic

Compound: CNC1=NC(=O)C(C(C)c2cn(C(=O)c3ccccc3C(=O)O)c3ccccc23)S1 (racemic) [listing 2 of 2 here]
- Activity (Influenza A virus [5]): inactive
- Activity (Coxsackievirus B1 [6]): inactive

Compound: CNC1=NC(=O)C(C(C)c2cn(C(=O)CCC(=O)[O-])c3ccccc23)S1.[Na+] (racemic)
- solubility [1]: soluble
- Stability [4]: Stable

Compound: CNC1=NC(=O)C(C(C)c2cn(C(=O)OC(C)(C)CN(C)C)c3ccccc23)S1 (racemic)
- zone of inhibition at 1000 µg/mL (Influenza A virus [7]): 25 mm
- PDD50 (Influenza A virus [8]): 0.3 µg/mL
- zone of inhibition at 1000 µg/mL (Coxsackievirus B1 [9]): 21 mm
- PDD50 (Coxsackievirus B1 [10]): 5 µg/mL
- MCC at 72 h [11]: 3 µg/mL
- MCC at 42 h [12]: 30 µg/mL

Compound: CNC1=NC(=O)C(C(C)c2c[nH]c3ccccc23)S1 (racemic)
- zone of inhibition at 1000 µg/mL (Influenza A virus [7]): 30 mm
- PDD50 (Influenza A virus [8]): 0.5 µg/mL
- zone of inhibition at 1000 µg/mL (Coxsackievirus B1 [9]): 29 mm
- PDD50 (Coxsackievirus B1 [10]): 5 µg/mL
- MCC at 72 h [11]: 3 µg/mL
- MCC at 42 h [12]: 30 µg/mL

Compound: CNC1=NC(=O)C(C(C)c2cn(C(C)=O)c3ccccc23)S1 (racemic)
- Activity (Influenza A virus [5]): inactive
- Activity (Coxsackievirus B1 [6]): inactive
- Activity (MDCK): Non-toxic
- Activity (HeLa): Non-toxic

Compound: CNC1=NC(=O)C(C(C)c2cn(C(=O)OC(C)(C)CN(C)C)c3ccccc23)S1.Cl (racemic)
- solubility [1]: soluble
- Stability [2]: Unstable
- Stability [3]: Unstable

Compound: CNC1=NC(=O)C(C(C)c2cn(C(=O)CCC(=O)O)c3ccccc23)S1 (racemic)
- zone of inhibition at 1000 µg/mL (Influenza A virus [7]): 0 mm
- PDD50 (Influenza A virus [8]): >100 µg/mL
- zone of inhibition at 1000 µg/mL (Coxsackievirus B1 [9]): 0 mm
- PDD50 (Coxsackievirus B1 [10]): 100 µg/mL
- MCC at 72 h [11]: > 100 µg/mL
- MCC at 42 h [12]: > 100 µg/mL

Compound: CNC1=NC(=O)C(C(C)c2cn(C(=O)CCCC(=O)O)c3ccccc23)S1 (racemic)
- zone of inhibition at 1000 µg/mL (Influenza A virus [7]): 24 mm
- PDD50 (Influenza A virus [8]): 5 µg/mL
- zone of inhibition at 1000 µg/mL (Coxsackievirus B1 [9]): 20 mm
- PDD50 (Coxsackievirus B1 [10]): 10 µg/mL
- MCC at 72 h [11]: 100 µg/mL
- MCC at 42 h [12]: > 100 µg/mL
